Reference: ChEMBL document CHEMBL4513216, “Probing the Open Global Health Chemical Diversity Library for Multistage-Active Starting Points for Next-Generation Antimalarials” (ACS Infect Dis, 2020)

Assay: Toxicity liver stage against HepG2, at 10uM
Format: cell-based
Design: test concentration 10 uM, cell line HepG2-A16-CD81EGFP
Conditions: human, HepG2-A16-CD81EGFP cells; read-out: INHIBITION
Method in brief: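 Uninfected HepG2-A16-CD81EGFP cells, 3 × 10^3 per well, 1536-well, plated on prespotted compound at 10 μM final, parasite-free screening media added to match infected plates; puromycin 10 μM positive, DMSO 0.5% negative; run in parallel with 48 h PbLuc assay at 37 °C, 5% CO2; viability by CellTiter-Glo luminescence, normalized to controls.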

| SMILES | cytotoxicity at 10 µM [%] |
| --- | --- |
| CN(CCC(O)c1ccccc1)Cc1ccccc1C#N (stereo not given) | 6.87 |
| COc1ccc(CN2CC(O)CN(C(=O)C3CCC3)CC2=O)cc1 (stereo not given) | -12.8 |
| CC(C)Cc1cc(C(=O)O)nc2[nH]c(=O)[nH]c(=O)c12 | -0.508 |
| COCCNC(=O)Cc1cnc(-n2cccc2)s1 | -3.35 |
| O=C(Nc1cccnc1-n1cc(Cl)cn1)C1CC1 | -42.7 |
| Cc1cc(C)nc(NCCC(=O)NCCn2ccc3ccccc32)n1 | -34.2 |
| CCS(=O)(=O)N1CC(c2nc(-c3ccncc3)no2)C1 | -5.86 |
| COCC(=O)NCC(Cc1cccc(F)c1)n1cccc1 (stereo not given) | 2.55 |
| O=C(CN1C(=O)CCC1=O)NCCc1nc(C2CC2)cc(C(F)(F)F)n1 | -2.02 |
| O=c1ccc2c([nH]1)CCN(S(=O)(=O)c1ccc3c(c1)CCCC3)C2 | -4.63 |
| Cc1cc(C(O)CCNC(=O)COc2ccccc2C)c(C)o1 (stereo not given) | 2.86 |
| CC(C)CNC(=O)N1C[C@H]2CC[C@@]3(N=C(c4ccccc4)NC3=O)[C@H]2C1 | -5.82 |
| Cn1cc(CN2CCC3(CC2)CCN(Cc2ccccn2)CC3)cn1 | 9.84 |
| COCCC(=O)N1C[C@@H]2COC[C@]2(COCc2cccnc2)C1 | -4.23 |
| CN1CCN(c2ncc3c(=O)n(Cc4ccco4)ccc3n2)CC1 | -15.1 |
| Cc1noc(C)c1CC(=O)N1CC[C@@](C)(O)[C@H](Oc2ccccc2)C1 | 0.935 |
| COc1ccc2c(c1)C(=O)NC1(CC2)CCN(Cc2ccccc2)C1 (stereo not given) | 0.585 |
| CC(C)Nc1cccc(CC2CCN(S(C)(=O)=O)CC2)n1 | -22.3 |
| CNc1cc(C2CN(Cc3csc(C)n3)CCO2)nc(C)n1 (stereo not given) | -1.6 |
| Cc1nccc(C2CCCCN2Cc2ccc(F)cc2)n1 (stereo not given) | -6.06 |
| CC(C)NC(=O)C1(Cc2ccccc2-c2cccs2)CCNC1 (stereo not given) | -42 |
| COc1cccc(CN2CC[C@H](NC(C)=O)[C@@H](O)CC2)c1F | -8.63 |

| SMILES | cytotoxicity at 10 µM [%] |
| --- | --- |
| O=C(c1ccncc1)N1CCCC1c1nc(O)cc(-c2ccccn2)n1 (stereo not given) | -9.08 |
| COc1ncc(CN2CCOC(C)(C(=O)N3CCOCC3)C2)cn1 (stereo not given) | -9.49 |
| CNc1cccc(C2CCCN(C(=O)c3coc(C)n3)C2)n1 (stereo not given) | -11.7 |
| Cc1ccn(CCC(=O)N2CCCC(Cc3cccnc3)C2)n1 (stereo not given) | -4.47 |
| C[C@]1(O)CN(CC(=O)N2CCCC2)CC[C@@H]1Oc1cccc(F)c1 | -19.1 |
| COc1ccc(C(C)NCc2cscn2)cc1Cn1cccn1 (stereo not given) | 3.01 |
| CCN(CCNS(=O)(=O)N1CCOCC1)C(=O)OC(C)(C)C | 19.9 |
| CN(CCOCC1CC1)C(=O)Nc1ccc([S+](C)[O-])c(F)c1 (stereo not given) | -1.7 |
| NS(=O)(=O)CCCNC(=O)c1cnc(-c2ccsc2)s1 | -9.59 |
| COC(=O)c1cccc(CNC(=O)NCCC(F)(F)F)c1 | -0.247 |
| N#Cc1ccc(NCC(=O)Nc2ccn(Cc3cccnc3)n2)cc1 | -11.2 |
| COCCN(Cc1cccc(C#N)c1)Cc1nc(C)no1 | 1.18 |
| CC(C)c1noc(CCC(=O)Nc2cc(C(F)(F)F)c[nH]c2=O)n1 | -0.387 |
| CC(=O)N(c1ccc(C)cc1)c1nc(CN2CCCCC2C)cs1 (stereo not given) | -5.65 |
| N#Cc1cc(N2CCC(CS(N)(=O)=O)CC2)c2ccccc2n1 | -11.4 |
| CC(c1cccnc1)N1CCN(CCCC#N)CC1 (stereo not given) | 10.3 |
| CN(C(=O)CCNC(=O)C1COc2ccccc21)c1ccccc1 (stereo not given) | -7.53 |
| COc1ccc(CNc2cccnc2-n2cccn2)c(OC)c1OC | 5.69 |
| CN1CC(C(=O)NCc2ccc(OCc3cccnc3)cc2)CC1=O (stereo not given) | 17.7 |
| Cc1nccc(CNS(=O)(=O)N(C)Cc2ccc(Cl)cc2)n1 | 29.5 |
| COC1CCN(CCNc2ncc(Br)cc2C)CC1 | -13.9 |
| CN(C)C(CNC(=O)NCCc1cccc(O)c1)c1ccco1 (stereo not given) | -4.36 |

| SMILES | cytotoxicity at 10 µM [%] |
| --- | --- |
| CCCS(=O)(=O)N1CCC(NC(=O)c2cc(C)c(CC)s2)CC1 | 18.4 |
| CS(=O)(=O)NCC(=O)N1CCCC1c1noc(C2CC2)n1 (stereo not given) | 14.2 |
| Cc1cccc(N2CCOCC3(C2)CN(c2cccnc2)C(=O)CO3)n1 (stereo not given) | -4.96 |
| O=C(c1cnccn1)N1CCC2(CC1)CC(Oc1ccccc1)CO2 (stereo not given) | 2.74 |
| Nc1nccc(-c2c[nH]nc2C2CCCCC2)n1 | 36.5 |
| c1ccc2c(c1)CC(N1CCCC(NCc3cccc4nonc34)C1)C2 (stereo not given) | -1.98 |
| CCC(C)N(Cc1cnc(NCC(=O)O)nc1)Cc1ccsc1 (stereo not given) | 0.866 |
| Cc1cc(CN2CCN(CC3CC3)[C@@H]3CS(=O)(=O)C[C@@H]32)ccc1F | -1.37 |
| O=C(N1CC(c2cccnc2)C1)C1(c2ccc(F)cc2)CCOCC1 | -14.5 |
| CCOc1ccccc1C(C(=O)O)N(C)CC1CCOCC1 (stereo not given) | -4.36 |
| CC(=O)N1CCc2c(nc(N(C)C)nc2N(C)CC2CCCO2)C1 (stereo not given) | 1.9 |
| CSCC(=O)N1CCCC(CO)(CC2CC2)C1 (stereo not given) | 4.38 |
| O=C(O)C1c2nc[nH]c2CCN1Cc1cc(-c2ccccc2)no1 (stereo not given) | -11.4 |
| CCOc1cc2c(cc1CN1CCC3(CCCNC3=O)C1)CCC2 (stereo not given) | 14.9 |
| Cc1nnc(N2CCN(C)C3(CCC(=O)N(CCO)CC3)C2)s1 (stereo not given) | -9.2 |
| CSCCc1n[nH]c2c1CN(S(=O)(=O)c1c(C)nn(C)c1C)CC2 | 7.66 |
| CCOC(=O)C1(Cc2cccc(OC)c2)CCCN(Cc2ncc[nH]2)C1 (stereo not given) | 3.86 |
| Cc1noc(C)c1C(=O)N(Cc1ccsc1)CC1CCCO1 (stereo not given) | 3.91 |
| Cc1ccccc1CSc1nc(N)cc(N2CCCC(C(N)=O)C2)n1 (stereo not given) | -2.32 |
| CC(C)Cc1nc(CCn2cncn2)n(-c2ccc3c(c2)OCCO3)n1 | 12.5 |
| CCOC(=O)CNC(=O)N1CCc2onc(-c3ccc(Cl)cc3)c2C1 | -43.4 |
| CCc1n[nH]c(C(=O)N2CCC3(CCCN(CCOC)C3=O)C2)c1C (stereo not given) | 6.38 |

| SMILES | cytotoxicity at 10 µM [%] |
| --- | --- |
| CN(Cc1noc2c1CCCC2)C(=O)Cn1c(=O)cnc2ccccc21 | -38.9 |
| O=C1CCCN1CCC1CCN(C2CCCNC2)CC1 (stereo not given) | 2.37 |
| COCC1(CNc2cc(C(C)C)nc(N)n2)CC1 | 29.4 |
| Cc1cc(C2CCC2)nc(N(C)Cc2cc(-c3ccccn3)no2)n1 | 21.2 |
| COc1ccc(CN2CCCn3cncc3C2)cc1Cn1cncn1 | 5.63 |
| O=C(c1ccc2cccnc2n1)N(Cc1ccsc1)CC1CCCO1 (stereo not given) | -15.1 |
| OC1(CN2CCN(c3cccc(C(F)(F)F)c3)CC2)CNCCOC1 (stereo not given) | -5.13 |
| CN1CCCN(c2nccc(-c3cc(C(=O)O)ccn3)n2)CC1 | 13.1 |
| CC(C)COc1cccc(-c2nc3c([nH]2)CCNC3)c1 | 4.48 |
| CN(CC(=O)N1CC(C)(C)[C@](O)(C2CC2)C1)Cc1ccncc1 | -44.1 |
| CCc1ccc(CN(C)c2cc(COC)nc3ccnn23)cc1 | 3.52 |
| CC(C)c1cc(CN2CCC(N)CC2)on1 | -10.7 |
| CN(C)C(=O)c1cccc(CN2CCOC(Cn3cncn3)C2)c1 (stereo not given) | -3.75 |
| CC(C)c1nccn1C1CCCN(C(=O)c2nccnc2N)C1 (stereo not given) | 0.0264 |
| Cc1nc2cc(=O)[nH]n2c(C)c1CC(=O)NCc1ccc(C#N)cc1 | -3.34 |
| c1cnn(CC2CCCN2Cc2ccc(-n3cccn3)cc2)c1 (stereo not given) | -4.8 |
| CC(C)c1nc(CN2CCCC2CN2CCCC2)cs1 (stereo not given) | 6.72 |
| CC(C)c1nc(C2CCCN2C(=O)c2cnc[nH]2)no1 (stereo not given) | -6.49 |
| CC(C)c1nnc2n1CCN(C(=O)c1cccc(C(F)(F)F)c1)C2 | 4.09 |
| CC(C)c1nc(C2CCCN(Cc3nnc(C4CC4)o3)C2)no1 (stereo not given) | 5.65 |
| CSc1ccc(Cl)c(C(=O)N2CCCC(CNS(C)(=O)=O)C2)c1 (stereo not given) | -5.92 |
| O=C(CN1CCOC(Cn2cccn2)C1)Nc1nncs1 (stereo not given) | 4.79 |

| SMILES | cytotoxicity at 10 µM [%] |
| --- | --- |
| Cc1nc(NCc2ccc(F)cc2)cc(C2CCCN2)n1 (stereo not given) | -3.27 |
| Cc1cnc(CCNc2cccc(CC3CCCNC3)n2)s1 (stereo not given) | -3.02 |
| CCC(C)[C@H](N)c1nnc(SCC(=O)Nc2ccc(Br)cc2)o1 (stereo not given in full) | -3.48 |
| Cc1nccn1CCCn1cncc1-c1ccc2c(c1)CCCN2C | -4.7 |
| COc1ncc(CN2C[C@@H]3CC[C@@](O)(c4ccc(C)cn4)[C@@H]3C2)cn1 | -10.3 |
| CCn1cncc1CN(Cc1ccc(OC)cc1OC)CC1CCCO1 (stereo not given) | -18 |
| Cn1cc(CN2CCO[C@@H]3CN(C4CCCC4)C[C@@H]3C2)cn1 | -4.8 |
| CNC(=O)CN1CC[C@H]2CN(C(=O)c3cc[nH]n3)C[C@H]2C1 | 0.53 |
| CCN1CCC2(CC1)CC(NC(=O)c1csnn1)c1ccccc1O2 (stereo not given) | -116 |
| COc1ccccc1OCCc1cc(C2CCNC2)n[nH]1 (stereo not given) | -17.1 |
| CO[C@H]1CCN(Cc2ccoc2)C[C@@H]1Cc1ccccc1 | -11.9 |
| Cc1cncc(C(=O)N2CCC3(CCCN(c4nncs4)C3)C2)c1 (stereo not given) | -99.4 |
| c1csc(CN2CCO[C@H]3[C@H](OCC4CCCC4)CC[C@@H]32)n1 | 6.09 |
| c1csc(NCc2n[nH]c3c2CCN(CC2CC2)C3)n1 | -0.733 |
| Cc1ncccc1NC(=O)[C@@H]1CCO[C@@H]2CCN(c3ccccc3)C[C@@H]21 | 6.7 |
| CNC(=O)NCC1CCC2(CCN(C(=O)c3cccnc3)CC2)CO1 (stereo not given) | -94.9 |
| CN1CC(=O)N(c2ccccc2)CC12CCN(CCO)C2 (stereo not given) | 3.16 |
| CN(Cc1ccco1)C[C@H]1OC[C@@H]2CCN(Cc3cccnc3)C[C@@H]21 | -7.9 |
| O=C([C@H]1C[C@H]2CN(c3ncc(F)cn3)C[C@@H]1O2)N1CCCC1 | -115 |
| CC(C)=CCN1C[C@@H]2CC[C@H]1CN(C(=O)CCc1nnc(C)[nH]1)C2 | -6.57 |
| Cc1cnccc1CN1Cc2ccccc2OC2(CCC(CO)CC2)C1 (stereo not given) | -8.83 |
| CCOc1ccccc1CCn1cc2[nH]cccc-2c1=O | 13.6 |
